Columns and labels:
[1] = target: Synaptic vesicular amine transporter (Bos taurus, UniProt Q27963); test: Inhibition of dopamine uptake at VMAT in bovine chromaffin granule ghosts
Procedure, shortened: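 Resealed bovine chromaffin granule ghosts preincubated 10 min at 30 °C in 0.3 M sucrose, 10 mM HEPES, 5 mM Mg-ATP, 5 mM MgSO₄, 100 µg/mL catalase, pH 7.0. Inhibitor then added for 2 min before starting uptake with DA. Aliquots taken at 6 min intervals, pelleted, washed and extracted in 0.1 M HClO₄. Intragranular catecholamines measured by HPLC-EC. Ki obtained by fitting typically 4–5 inhibitor × 6 DA concentrations to a competitive model. Errors are fitting standard errors.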

[2] = target: Synaptic vesicular amine transporter (Bos taurus) (UniProt Q27963); test: Ratio of Km for dopamine uptake at VMAT in bovine chromaffin granule ghosts to Ki for VMAT in bovine chromaffin granule ghosts
Procedure, shortened: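 Ratio of Km for DA to Ki for the inhibitor. Both were determined on the same ghost preparation for each compound, to normalize day-to-day variation in DA Km between preparations. Ki comes from DA-uptake competition in resealed bovine chromaffin granule ghosts (5 mM Mg-ATP, pH 7.0, 30 °C, HPLC-EC read-out). Km for DA comes from initial uptake rates fitted to Michaelis–Menten.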

[3] = substrate: C[n+]1ccc(-c2cccc(O)c2)cc1; test: (§1) Activity of VMAT in bovine chromaffin granule ghosts assessed as drug uptake; conditions: Bos taurus
Procedure, shortened: (§2)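 Resealed bovine adrenal chromaffin granule ghosts, prepared fresh from frozen membrane stores, preincubated 10 min at 30 °C in 0.3 M sucrose, 10 mM HEPES, 5 mM Mg-ATP, 5 mM MgSO₄, 100 µg/mL catalase, pH 7.0. Test substrate added without DA. Aliquots taken at 6 min intervals, diluted into ice-cold sucrose/HEPES, pelleted, washed, extracted with 0.1 M HClO₄. Intragranular substrate measured by HPLC-UV. Km and Vmax come from Michaelis–Menten fits of initial rates at 12 substrate concentrations.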

[4] = substrate: C[n+]1ccc(-c2ccccc2)cc1; test: as §1; conditions: Bos taurus; procedure, shortened: as §2
[5] = substrate: Cc1ccc(-c2cc[n+](C)cc2)cc1; test: as §1; conditions: Bos taurus; procedure, shortened: as §2
[6] = substrate: C[n+]1ccc(-c2ccc(O)cc2)cc1; test: as §1; conditions: Bos taurus; procedure, shortened: as §2
[7] = substrate: CN1CC=C(c2ccccc2)CC1; test: as §1; conditions: Bos taurus; procedure, shortened: as §2
[8] = substrate: COc1ccc(-c2cc[n+](C)cc2)cc1; test: as §1; conditions: Bos taurus; procedure, shortened: as §2

Molecule	Ki [1]	Dopamine Km / inhibitor Ki ratio [2]	other results
C=C(C[n+]1ccc(C2CCCCC2)cc1)c1ccccc1	53 µM	0.7	
CN1CC=C(c2ccc(O)cc2)CC1	134 µM	0.3	
COC(=O)[C@H]1[C@H]2C[C@@H]3c4[nH]c5cc(OC)ccc5c4CCN3C[C@H]2C[C@@H](OC(=O)c2cc(OC)c(OC)c(OC)c2)[C@@H]1OC [RESERPINE]	0.001 µM		
CN1CC=C(c2cccc(Cl)c2)CC1	27.7 µM	1.6	
CN1CC=C(c2cccc(O)c2)CC1	25.8 µM	1.7	
C[n+]1ccc(-c2ccc(F)cc2)cc1	51.3 µM	1	
C=C(CN1CCN(c2ccccc2)CC1)c1ccccc1	1.4 µM	24.1	
C=C(C[n+]1ccc(-c2ccccc2)nc1)c1ccccc1	13.4 µM	2.7	
C[n+]1ccc(-c2ccccc2)cc1	92 µM		
C=C(C[n+]1ccc(-c2ccccc2)cc1)c1ccccc1	38.4 µM	0.9	
COc1cc2c(cc1OC)C1CC(=O)C(CC(C)C)CN1CC2 (centres undefined) [TETRABENAZINE]	0.004 µM		
C=C(C[n+]1ccc(-c2ccccc2)cc1)c1ccc(-c2ccccc2)cc1	4.5 µM	11.3	
C[n+]1cccc(-c2cccc(O)c2)c1	36.6 µM	1.2	
C[n+]1ccc(-c2ccc(Cl)cc2)cc1	7.6 µM	5.8	
C=C(C[n+]1ccc(-c2ccc(O)cc2)cc1)c1ccc(Br)cc1	0.5 µM	41.5	
C[n+]1ccc(-c2cccc(C(F)(F)F)c2)cc1	24.6 µM	1.8	
C[n+]1ccc(-c2ccc(C(F)(F)F)cc2)cc1	33.8 µM	1.3	
CN1CC=C(c2ccccc2N)CC1	193 µM	0.1	

Molecule	Ki [1]	Dopamine Km / inhibitor Ki ratio [2]	other results
COc1ccc(-c2cc[n+](C)cc2)cc1	106 µM	0.2	
C[n+]1ccc(-c2cccc(Cl)c2)cc1	46.3 µM	1.1	
Cc1ccccc1-c1cc[n+](C)cc1	95 µM	0.3	
COc1ccc2c3c([nH]c2c1)[C@H]1C[C@H]2[C@H](C[C@@H](O)[C@H](OC)[C@H]2C(=O)O)CN1CC3	10 µM		
C[n+]1ccc(-c2ccc(O)cc2)cc1	82 µM	0.7	
C[n+]1cccc(-c2ccc(O)cc2)c1	338 µM	0.1	
C[n+]1ccc(-c2cccc(O)c2)cc1	2.4 µM	9.7	
C=C(C[n+]1ccc(-c2ccc(OC)cc2)cc1)c1ccccc1	2.8 µM	8.7	
Cc1ccc(-c2cc[n+](C)cc2)cc1	51.8 µM	1	
C=C(C[n+]1ccc(-c2cccc(O)c2)cc1)c1ccc(I)cc1	0.4 µM	55	
CN1CC=C(c2ccccc2)CC1	52.5 µM		
Cc1c[n+](C)ccc1-c1ccc(O)cc1	65 µM	0.8	
C=C(CN1CCC(c2ccccc2)CC1)c1ccccc1	16.4 µM	1.8	
C[N+]1=CC=C(c2ccccc2)CC1	53 µM	0.7	
CN1CC=C(c2ccc(F)cc2)CC1	49.7 µM	0.9	
Cc1ccccc1C1=CCN(C)CC1	38.4 µM		
Synaptic vesicular amine transporter (Bos taurus), Q27963 (protein) MALSELALLRRLQESRHSRKLILFIVFLALLLDNMLLTVVVPIIPSYLYSIEHEKDALEIQTAKPGLTASAPGSFQNIFSYYDNSTMVTGNSTDHLQGALVHEATTQHMATNSSSASSDCPSEDKDLLNENVQVGLLFASKATVQLLTNPFIGLLTNRIGYPIPMFTGFCIMFISTVMFAFSRTYAFLLIARSLQGIGSSCSSVAGMGMLASVYTDDEERGNAMGIALGGLAMGVLVGPPFGSVLYEFVGKTAPFLVLAALVLLDGAIQLFVLQPSRVQPESQKGTPLTTLLRDPYILIAAGSICFANMGIAMLEPALPIWMMETMCSHKWQLGVAFLPASVSYLIGTNVFGILAHKMGRWLCALLGMIIVGMSILCIPLAKNIYGLIAPNFGVGFAIGMVDSSMMPIMGYLVDLRHVSVYGSVYAIADVAFCMGYAIGPSAGGAIAKAIGFPWLMTIIGIIDILFAPLCFFLRSPPAKEEKMAILMDHNCPIKTKMYTQNSSQSHPIGEDEESESD			Km [3]: 8.4 µM; Vmax [3]: 1.9 nmol/mg/min; Km [4]: 73 µM; Vmax [4]: 1.4 nmol/mg/min; Km [5]: 41.3 µM; Vmax [5]: 0.9 nmol/mg/min; Km [6]: 107 µM; Vmax [6]: 1.6 nmol/mg/min; Km [7]: 409 µM; Vmax [7]: 1.7 nmol/mg/min; Km [8]: 135 µM; Vmax [8]: 1.6 nmol/mg/min
